# Where a name gives a salt, the structure may show the parent alone.
# Assays:
# HIV-1^WT = experiment: Anti-HIV-1 MTT assay; format: cell-based; conditions: read-out: Anti-HIV-1 IC50 against HIV-1^WT, MT-4 cells, mean ± 1 S.D.
# in vitro = format: cell-based, human; conditions: human
# MT-4 cells = experiment: in vitro; format: cell-based, human; conditions: for S.I. with (CC50/IC50^WT): CC50 in MT-4 / IC50 against HIV-1^WT
# HIV-1^67-75 = experiment: Anti-HIV-1 MTT assay in MT-4 cells; format: cell-based
# HIV-1EFdA^R = experiment: p24 assay using MT-4 cells; format: cell-based; conditions: for Activity against HIV-1EFdA^R (in words) / Fold change of IC50 against HIV-1EFdA^R compared with HIV-1^WT: p24 assay, MT-4 cells; for Activity against HIV-1EFdA^R (in words): concentrations up to 1 μM; for IC50: Human immunodeficiency virus 1, MT4, read-out: IC50 against HIV-1EFdA^R
# In short: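 MT-4 cells (RPMI 1640, 10% FCS, 37°C, 5% CO2) infected with a recombinant HIV-1NL4-3-based clone and cultured 5 days with test compound. Supernatant p24 was measured by chemiluminescent enzyme immunoassay, and signal (cps) was converted to ng/ml against a 2-fold serial-dilution p24 standard curve. Run in triplicate in two or three independent experiments; IC50 was calculated per experiment and averaged.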
# HBV = conditions: ref Takamatsu et al., 2015; cited from earlier work
# HIV-1 = conditions: ref Takamatsu et al., 2015; cited from earlier work
# HIV-1^M184V [1] = experiment: Anti-HIV-1 MTT assay in MT-4 cells; format: cell-based
# HIV-1^T215F = experiment: Anti-HIV-1 MTT assay in MT-4 cells; format: cell-based
# HIV-1^K65R = experiment: Anti-HIV-1 MTT assay in MT-4 cells; format: cell-based
# [2] = system: HIV-1 with I142V, T165R, and M184V in RT; conditions: ref Kawamoto et al., 2008; cited from earlier work
# [3] = 10-mg single dose in humans; ref Grobler et al., CROI. Abstr. 98, 2016; cited from earlier work
# HIV-1^M184V [4] = conditions: ref Kawamoto et al., 2008; Maeda et al., 2014; cited from earlier work
# [5] = ref Nakata et al., 2007; cited from earlier work
smiles,measurement,setting,value
"Nc1nc(NC2CC2)c2ncn([C@H]3C=C[C@@H](CO)C3)c2n1 [ABC, abacavir, reference compound]",IC50,HIV-1^WT,0.263 ± 0.0076 µM
same,CC50,in vitro,> 100 µM
same,S.I. with (CC50/IC50^WT),MT-4 cells,>380
same,IC50,"HIV-1^67-75; Human immunodeficiency virus 1, MT4, read-out: IC50 against HIV-1^67-75",> 1 µM
"Cc1cn([C@H]2C[C@H](N=[N+]=[N-])[C@@H](CO)O2)c(=O)[nH]c1=O [AZT, zidovudine, reference compound]",IC50,HIV-1^WT,0.0374 ± 0.0075 µM
same,CC50,in vitro,> 100 µM
same,S.I. with (CC50/IC50^WT),MT-4 cells,"> 2,670"
"N#C[C@]1(CO)O[C@@H](n2cnc3c(N)nc(N)nc32)C[C@@H]1O [CAdA, 4′-cyano-2-amino-2′-deoxyadenosine]",Activity against HIV-1EFdA^R (in words),HIV-1EFdA^R,favorable activity
same,Anti-HBV activity (in words),HBV,sub nano molar
same,Anti-HIV-1 activity (in words),HIV-1,sub nano molar
same,CC50,in vitro,3.5 ± 1.2 µM
same,S.I. with (CC50/IC50^WT),MT-4 cells,"17,500"
"N#C[C@]1(CO)O[C@@H](n2cnc3c(=O)[nH]c(N)nc32)C[C@@H]1O [CdG, reference compound]",Anti-HBV activity (in words),HBV,sub nano molar
same,Anti-HIV-1 activity (in words),HIV-1,sub nano molar
"Cc1cn(C2CC(O)C(C#N)(CO)O2)c(=O)[nH]c1=O (stereo not shown) [CdT, 4′-cyano-2′-deoxythymidine]",Fold change of IC50 against HIV-1^M184V compared with HIV-1^WT (in parentheses),HIV-1^M184V [1],1.3 fold
same,IC50,HIV-1^M184V [1]; read-out: Anti-HIV-1 IC50 against HIV-1^M184V,0.0117 ± 0.0024 µM
same,Activity against HIV-1EFdA^R (in words),HIV-1EFdA^R,favorable activity
same,IC50,HIV-1^WT,0.0091 ± 0.0073 µM
same,S.I. with (CC50/IC50^WT),MT-4 cells,"> 1,100"
same,CC50,"MT-4 cells; read-out: CC50 in MT-4, MT-4 cells, 7 days of culture",> 10 µM
same,Fold change of IC50 against HIV-1^T215F compared with HIV-1^WT (in parentheses),HIV-1^T215F,0.3 fold
same,IC50,HIV-1^T215F; read-out: Anti-HIV-1 IC50 against HIV-1^T215F,0.003 µM
same,Fold change of IC50 against HIV-1^67-75 compared with HIV-1^WT (in parentheses),"HIV-1^67-75; MT-4 cells, MTT assay",0.9 fold
same,Fold change of IC50 against HIV-1^K65R compared with HIV-1^WT (in parentheses),HIV-1^K65R,0.2 fold
"C#C[C@]1(CO)O[C@@H](n2cnc3c(N)nc(F)nc32)C[C@@H]1O [EFdA, 4′-ethynyl-2-fluoro-2′-deoxyadenosine]","Resistance, fold change compared with HIV-1^WT",[2],22 fold
same,Time with concentrations exceeding projected efficacious concentrations,[3],at least 7 days
same,IC50,HIV-1EFdA^R,0.042 µM
same,Fold change of IC50 against HIV-1EFdA^R compared with HIV-1^WT,HIV-1EFdA^R,52 fold
same,Activity against HIV-1EFdA^R (in words),HIV-1EFdA^R,favorable activity
same,Anti-HBV activity (in words),HBV,minor anti-HBV activity
same,CC50,in vitro,19.2 ± 6 µM
same,S.I. with (CC50/IC50^WT),MT-4 cells,"64,000"
same,Fold decrease in activity against HIV-1^M184V (previous observation),HIV-1^M184V [4],~ 6 fold
"C#C[C@]1(COP(=O)(O)OP(=O)(O)OP(=O)(O)O)O[C@@H](n2cnc3c(N)nc(F)nc32)C[C@@H]1O [EFdA-TP, EFdA-triphosphate]",Intracellular half-life,[5],≥ 17 h
"C#C[C@]1(CO)O[C@@H](n2ccc(N)nc2=O)C[C@@H]1O [EdC, 4′-ethynyl-2′-deoxycytidine]",Activity against HIV-1EFdA^R (in words),HIV-1EFdA^R,favorable activity
"C#C[C@]1(CO)O[C@@H](n2cnc3c(=O)[nH]c(N)nc32)C[C@@H]1O [EdG, 4′-ethynyl-2′-deoxyguanosine]",Activity against HIV-1EFdA^R (in words),HIV-1EFdA^R,favorable activity
same,CC50,in vitro,7 µM
same,S.I. with (CC50/IC50^WT),MT-4 cells,"4,350"
"CC[C@]1(CO)O[C@@H](n2cnc3c(N)nc(N)nc32)C[C@@H]1O [EtAdA, 4′-ethyl-2-amino-2′-deoxyadenosine]",CC50,in vitro,35.9 ± 3.1 µM
same,S.I. with (CC50/IC50^WT),MT-4 cells,"4,030"
"CC[C@]1(CO)O[C@@H](n2cnc3c(O)nc(N)nc32)C[C@@H]1O [EtdG, 4′-ethyl-2′-deoxyguanosine]",CC50,in vitro,47 ± 3.2 µM
same,S.I. with (CC50/IC50^WT),MT-4 cells,"8,390"
"CNc1nc(N)nc2c1ncn2[C@H]1C[C@H](O)[C@](CO)(CF)O1 [FMAMdA, 4′-fluoromethyl-2-amino-N6-methyl-2′-deoxyadenosine]",CC50,in vitro,> 100 µM
same,S.I. with (CC50/IC50^WT),MT-4 cells,>600
"Nc1nc(N)c2ncn([C@H]3C[C@H](O)[C@](CO)(CF)O3)c2n1 [FMAdA, 4′-fluoromethyl-2-amino-2′-deoxyadenosine]",CC50,in vitro,22.2 ± 4.1 µM
same,S.I. with (CC50/IC50^WT),MT-4 cells,"7,400"
"Nc1nc(F)nc2c1ncn2[C@H]1C[C@H](O)[C@](CO)(CF)O1 [FMFdA, 4′-fluoromethyl-2-fluoro-2′-deoxyadenosine]",CC50,in vitro,6.6 ± 0.5 µM
same,S.I. with (CC50/IC50^WT),MT-4 cells,260
"Nc1ccn([C@H]2C[C@H](O)[C@](CO)(CF)O2)c(=O)n1 [FMdC, 4′-fluoromethyl-2′-deoxycytidine]",CC50,in vitro,4 µM
same,S.I. with (CC50/IC50^WT),MT-4 cells,120
"C[C@]1(CO)O[C@@H](n2cnc3c(N)nc(N)nc32)C[C@@H]1O [MAdA, 4′-methyl-2-amino-2′-deoxyadenosine]",CC50,in vitro,4 ± 0.3 µM
same,S.I. with (CC50/IC50^WT),MT-4 cells,15
"C[C@]1(CO)O[C@@H](n2cnc3c(O)nc(N)nc32)C[C@@H]1O [MdG, 4′-methyl-2′-deoxyguanosine]",CC50,in vitro,4.6 ± 0.6 µM
same,S.I. with (CC50/IC50^WT),MT-4 cells,25
"CC(C)OC(=O)OCOP(=O)(CO[C@H](C)Cn1cnc2c(N)ncnc21)OCOC(=O)OC(C)C [TDF, tenofovir disoproxil fumarate, reference compound]",IC50,HIV-1^WT,0.204 ± 0.127 µM
same,CC50,in vitro,39.4 ± 7.3 µM
same,S.I. with (CC50/IC50^WT),MT-4 cells,190
"C=C[C@]1(CO)O[C@@H](n2cnc3c(N)nc(N)nc32)C[C@@H]1O [VAdA, 4′-vinyl-2-amino-2′-deoxyadenosine]",IC50,HIV-1EFdA^R,0.804 µM
same,Fold change of IC50 against HIV-1EFdA^R compared with HIV-1^WT,HIV-1EFdA^R,190 fold
same,CC50,in vitro,20.6 ± 3.2 µM
same,S.I. with (CC50/IC50^WT),MT-4 cells,"4,790"

# Source: article PMC6261781 (Cell chemical biology, 2018)
